Assay [1] deals with T1, Lethal factor (Bacillus anthracis, UniProt P15917).
T1 sequence (P15917 whole entry): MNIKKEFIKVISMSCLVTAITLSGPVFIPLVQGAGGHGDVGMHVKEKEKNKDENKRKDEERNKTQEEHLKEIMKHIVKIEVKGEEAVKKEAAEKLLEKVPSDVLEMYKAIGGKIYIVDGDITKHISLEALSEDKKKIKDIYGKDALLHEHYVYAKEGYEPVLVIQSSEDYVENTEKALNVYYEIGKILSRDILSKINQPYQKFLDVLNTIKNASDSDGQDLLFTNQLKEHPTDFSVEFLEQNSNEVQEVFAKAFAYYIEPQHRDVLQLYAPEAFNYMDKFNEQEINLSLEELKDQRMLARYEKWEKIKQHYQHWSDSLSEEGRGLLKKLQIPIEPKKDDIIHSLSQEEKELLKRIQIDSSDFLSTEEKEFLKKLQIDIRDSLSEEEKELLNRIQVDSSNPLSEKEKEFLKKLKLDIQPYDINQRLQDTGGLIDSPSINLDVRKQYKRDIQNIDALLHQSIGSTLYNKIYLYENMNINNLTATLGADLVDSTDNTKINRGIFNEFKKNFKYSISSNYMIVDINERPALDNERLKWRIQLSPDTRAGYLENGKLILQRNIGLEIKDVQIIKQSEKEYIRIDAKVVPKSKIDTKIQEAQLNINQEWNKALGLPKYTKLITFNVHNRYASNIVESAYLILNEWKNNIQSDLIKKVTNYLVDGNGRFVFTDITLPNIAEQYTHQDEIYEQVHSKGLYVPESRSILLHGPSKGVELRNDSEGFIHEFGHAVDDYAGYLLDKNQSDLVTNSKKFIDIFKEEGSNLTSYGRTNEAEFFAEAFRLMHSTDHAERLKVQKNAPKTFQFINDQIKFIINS

The target of assay [2] is Matrix metalloproteinase-9 (Homo sapiens, UniProt P14780). The experiment in a line: Inhibition of human MMP-9 after 60 mins by FRET assay. The essentials:
(§1)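 MMP-1 (38 nM) or MMP-9 (13 nM) with 50 fluorogenic substrate in 50 mM MOPS pH 6.0 and 0.05% NP-40, 37 °C for 60 min (linear range 90 min). Stopped with acetic acid (0.5% final); emission at 440 nm, excitation at 340 nm.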

For a further assay, the target named is T2, Interstitial collagenase (Homo sapiens, UniProt P03956).
T2 sequence (P03956 whole entry): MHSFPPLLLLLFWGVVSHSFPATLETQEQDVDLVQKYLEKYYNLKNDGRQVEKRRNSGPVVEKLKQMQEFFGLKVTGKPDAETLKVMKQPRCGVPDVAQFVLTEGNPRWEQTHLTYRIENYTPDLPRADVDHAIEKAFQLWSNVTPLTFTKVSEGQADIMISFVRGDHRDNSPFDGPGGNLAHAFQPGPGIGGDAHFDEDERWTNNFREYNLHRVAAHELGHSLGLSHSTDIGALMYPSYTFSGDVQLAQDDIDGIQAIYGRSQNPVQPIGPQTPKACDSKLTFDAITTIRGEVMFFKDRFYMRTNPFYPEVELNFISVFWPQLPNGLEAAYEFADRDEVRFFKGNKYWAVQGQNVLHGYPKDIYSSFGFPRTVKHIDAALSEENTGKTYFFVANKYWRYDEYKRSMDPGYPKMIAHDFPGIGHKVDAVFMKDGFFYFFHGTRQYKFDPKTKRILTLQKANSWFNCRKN
As to the kind of experiment: Inhibition of human MMP-1 after 60 mins by FRET assay. The essentials:
as §1

Assay [3] has as its target Botulinum neurotoxin type A (Clostridium botulinum, UniProt P0DPI0). As to the kind of experiment: Inhibition of Clostridium bolulinum BoNT/A assessed as cleavage of MOCAc-Lys-Lys-Val-Tyr-Pro-Tyr-Pro-Met-Glu-Lys(Dnp)-NH2 after 40 mins by FRET assay. The method, boiled down: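 BoNT/A light chain (2 nM) in a 96-well FRET format. Reactions were stopped with acetic acid to 0.5% and cleaved-substrate fluorescence read at 485 nm with excitation at 398 nm. The same format served for IC50 and mechanism kinetics.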

Assay [4] has as its target T1, Lethal factor. The experiment in a line: Inhibition of Bacillus anthracis lethal factor assessed as MCA-KKVYPYPME[dnp]K amide cleavage after 30 mins by fluorescence plate reader analysis.
Assay [5] deals with T1, Lethal factor. The experiment in a line: Non-competitive inhibition of Bacillus anthracis lethal factor assessed as MCA-KKVYPYPME[dnp]K amide cleavage after 30 mins by Eadie-Hofstee plot analysis.
In assay [6] the target is T1, Lethal factor. As to the kind of experiment: Non-competitive inhibition of Bacillus anthracis lethal factor using 100 uM MCA-KKVYPYPME[dnp]K amide as substrate after 30 mins by Eadie-Hofstee plot analysis.
Assay [7] deals with T1, Lethal factor. As to the kind of experiment: Non-competitive inhibition of Bacillus anthracis lethal factor using 50 uM MCA-KKVYPYPME[dnp]K amide as substrate after 30 mins by Eadie-Hofstee plot analysis.
Assay [8] concerns the target T1, Lethal factor. As to the kind of experiment: Non-competitive inhibition of Bacillus anthracis lethal factor using 25 uM MCA-KKVYPYPME[dnp]K amide as substrate after 30 mins by Eadie-Hofstee plot analysis.
Assay [9] has as its target T1, Lethal factor. The experiment in a line: Non-competitive inhibition of Bacillus anthracis lethal factor using 12.5 uM MCA-KKVYPYPME[dnp]K amide as substrate after 30 mins by Eadie-Hofstee plot analysis.
Assay [10] concerns the target T1, Lethal factor. As to the kind of experiment: Non-competitive inhibition of Bacillus anthracis lethal factor using 6.25 uM MCA-KKVYPYPME[dnp]K amide as substrate after 30 mins by Eadie-Hofstee plot analysis.
In assay [11] the target is T1, Lethal factor. As to the kind of experiment: Non-competitive inhibition of Bacillus anthracis lethal factor using 3.12 uM MCA-KKVYPYPME[dnp]K amide as substrate after 30 mins by Eadie-Hofstee plot analysis.
Assay [12] has as its target T1, Lethal factor. The experiment in a line: Inhibition of Bacillus anthracis lethal factor by fluorescence assay. The method, boiled down: (§2)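 FRET-based assay: LF cleaves a SNAP-derived fluorogenic peptide, and cleavage is read as a change in fluorescence.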
Assay [13] concerns the target T1, Lethal factor. The experiment in a line: Inhibition of Bacillus anthracis lethal factor. The essentials: as §2

Botulinum neurotoxin type A, sequence (P0DPI0 2-448 limits assumed): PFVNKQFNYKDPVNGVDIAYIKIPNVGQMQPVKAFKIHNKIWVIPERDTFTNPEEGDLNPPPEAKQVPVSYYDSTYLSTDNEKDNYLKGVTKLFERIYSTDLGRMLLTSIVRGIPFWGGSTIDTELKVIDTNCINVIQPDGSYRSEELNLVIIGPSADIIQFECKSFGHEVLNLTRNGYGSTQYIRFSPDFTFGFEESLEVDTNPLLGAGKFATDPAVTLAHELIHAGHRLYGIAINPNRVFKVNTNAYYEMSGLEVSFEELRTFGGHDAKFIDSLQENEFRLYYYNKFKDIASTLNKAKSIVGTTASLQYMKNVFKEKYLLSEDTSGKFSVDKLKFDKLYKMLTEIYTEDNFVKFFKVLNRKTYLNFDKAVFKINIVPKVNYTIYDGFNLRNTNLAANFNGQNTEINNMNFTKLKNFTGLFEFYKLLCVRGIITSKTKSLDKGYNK
Matrix metalloproteinase-9, sequence (P14780 whole entry): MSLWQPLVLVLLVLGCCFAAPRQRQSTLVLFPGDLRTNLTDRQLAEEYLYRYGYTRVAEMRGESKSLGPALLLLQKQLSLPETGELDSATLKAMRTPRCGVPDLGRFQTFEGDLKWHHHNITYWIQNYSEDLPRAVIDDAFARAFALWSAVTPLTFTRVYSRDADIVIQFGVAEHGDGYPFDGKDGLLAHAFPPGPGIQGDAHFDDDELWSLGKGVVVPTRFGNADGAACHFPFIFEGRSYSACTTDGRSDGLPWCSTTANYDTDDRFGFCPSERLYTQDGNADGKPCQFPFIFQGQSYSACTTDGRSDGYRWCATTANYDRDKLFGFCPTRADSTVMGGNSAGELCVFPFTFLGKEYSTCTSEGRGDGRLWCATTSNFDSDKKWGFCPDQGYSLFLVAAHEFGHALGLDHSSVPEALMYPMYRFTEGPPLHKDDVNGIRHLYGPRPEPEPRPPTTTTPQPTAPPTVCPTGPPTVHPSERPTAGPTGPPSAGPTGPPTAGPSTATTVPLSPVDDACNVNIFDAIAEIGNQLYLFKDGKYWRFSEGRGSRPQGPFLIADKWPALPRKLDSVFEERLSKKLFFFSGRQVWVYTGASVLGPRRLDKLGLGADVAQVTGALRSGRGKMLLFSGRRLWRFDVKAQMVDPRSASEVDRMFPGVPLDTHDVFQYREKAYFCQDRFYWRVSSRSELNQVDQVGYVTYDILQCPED

Take `Cc1cc(S(=O)(=O)N[C@@H](C(=O)NO)C2CCOCC2)ccc1F`: the Ki (as a rule, a dissociation constant, usually derived from enzyme kinetics or from competition with a known ligand) at Lethal factor [1] is 0.024 µM.
For `Cc1cc(N)c2cc(NC(=O)COc3ccc(OCc4ccccc4)cc3)ccc2n1`, the IC50 – broadly, the midpoint of a concentration-inhibition curve – is above 100 µM in assay [2], above 100 µM against Interstitial collagenase, above 100 µM in [3] and 33 µM on Lethal factor [4].
Regarding `COc1ccccc1CCC(=O)Nc1ccc2nc(C)cc(N)c2c1`, the inhibition constant (Ki) on Lethal factor [5] turned out to be 2.88 µM; at Lethal factor [11], 0.478 µM. In addition, the IC50 is 1.22 µM on Lethal factor [6]; 1.1 µM on Lethal factor [7]; 0.952 µM on Lethal factor [8]; 0.841 µM on Lethal factor [9]; 0.729 µM on Lethal factor [10]; above 100 µM in assay [2]. The results for the IC50 (against Interstitial collagenase; in [3]; at Lethal factor [4]) were above 100 µM, above 100 µM and 3 µM, respectively.
With `Cc1cc(N)c2cc(NC(=O)c3ccc(-c4cnc5ccccc5c4)cc3)ccc2n1`, the half-maximal inhibitory concentration (IC50) in assay [2] was 11 µM; against Interstitial collagenase, 78 µM; in assay [3], above 100 µM; at Lethal factor [4] it was 3 µM.
As to `Cc1cc(N)c2cc(NC(=O)c3ccc(-c4cncc5ccccc45)cc3)ccc2n1`, the concentration for half-maximal inhibition (IC50) in assay [2] is 9.4 µM; at Interstitial collagenase, above 100 µM; in assay [3], 65 µM; on Lethal factor [4], 13 µM.
For `Cc1cc(N)c2cc(NC(=O)c3ccc(-c4cccc5cccnc45)cc3)ccc2n1`, the IC50 in [2] is 17 µM; against Interstitial collagenase, above 100 µM; in assay [3], 65 µM; at Lethal factor [4], 11 µM.
On to `Cc1cc(N)c2cc(NC(=O)c3cccc(-c4ccc5ncccc5c4)c3)ccc2n1`, for which the IC50 in assay [2] is above 100 µM; against Interstitial collagenase, above 100 µM; in assay [3], 26 µM; on Lethal factor [4] it was 4.6 µM.
On to `O=c1oc2c(O)c(O)ccc2c2c1CCC2`, for which the inhibition constant Ki at Lethal factor [12] was found to be 0.57 µM.
The molecule `O=C(N/N=C/c1cc([N+](=O)[O-])ccc1O)c1ccc(O)c(O)c1` came in with a Ki at Lethal factor [13] of 1.1 µM.
For `Cc1cc(=S)c(O)c(C(=S)NCc2ccc(-c3ccccc3)cc2)o1`, the half-maximal inhibitory concentration (IC50) against Lethal factor [13] amounted to 14 µM.
As for `CNC(=O)[C@@H](CCc1ccccc1)NC(=O)[C@@H](CC(=O)NO)CC(C)C`, the IC50 at Lethal factor [13] stood at 7 µM.
Regarding `Cc1cc(N)c2cc(NC(=O)c3ccc(Oc4ccccc4)cc3)ccc2n1`, the concentration for half-maximal inhibition (IC50) in assay [2] was above 100 µM; against Interstitial collagenase, above 100 µM; in assay [3], above 100 µM; at Lethal factor [4], 70 µM.
`Cc1cc(N)c2cc(NC(=O)c3ccc(-c4ccc5ncccc5c4)cc3)ccc2n1`: the inhibition constant (Ki) on Lethal factor [5] was found to be 1.14 µM; on Lethal factor [11] it was 1.26 µM. The IC50 at Lethal factor [6] was 1.1 µM; on Lethal factor [7], 1.16 µM; on Lethal factor [8], 1.22 µM; at Lethal factor [9], 1.25 µM; at Lethal factor [10], 1.26 µM; in assay [2], 1.7 µM. Also, the IC50 at Interstitial collagenase is above 100 µM; in assay [3], 38 µM; on Lethal factor [4], 1.6 µM.
`Cc1cc(N)c2cc(NC(=O)Nc3ccc4nc(C)cc(N)c4c3)ccc2n1` [AMINOQUINURIDE]: the half-maximal inhibitory concentration (IC50) worked out at 100 µM in assay [2], 31 µM against Interstitial collagenase, 7.2 µM in [3] and 3.2 µM at Lethal factor [4].
